# How the values were obtained:
# Rattus norvegicus [1] = species on record: Rattus norvegicus; assay: Analgesic activity against complete Freund's adjuvant-induced Sprague-Dawley rat inflammatory pain assessed as inhibition of chronic paw swelling; type: functional
# Summary of the method: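 Adjuvant-induced arthritis in rats: CFA injected into primary paw on day 0; oral dosing in 0.5% methocel once daily for 9 days starting day 9; secondary paw swelling measured; plasma levels taken 24 h after final dose; n = 7/group; 1-way ANOVA/Dunnett's vs vehicle.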
# Rattus norvegicus [2] = assay: Analgesic activity in po dosed Sprague-Dawley rat assessed as inhibition of carrageenan-induced mechanical hyperalgesia relative to control; type: functional
# Summary of the method: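 SD rats given subplantar carrageenan; compound dosed orally as a single dose; mechanical hyperalgesia read at 3 h post carrageenan, 1 h post dose; inhibition expressed vs vehicle control; n = 10-20/group; 1-way ANOVA/Dunnett's.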
# [3] = target: T1, Prostaglandin D2 receptor 2 (Homo sapiens, UniProt Q9Y5Y4); assay: Displacement of [3H]PGD2 from human DP2 receptor expressed in HEK293-EBNA cells by scintillation counting; type: cell-based
# T1 sequence (Q9Y5Y4 whole entry): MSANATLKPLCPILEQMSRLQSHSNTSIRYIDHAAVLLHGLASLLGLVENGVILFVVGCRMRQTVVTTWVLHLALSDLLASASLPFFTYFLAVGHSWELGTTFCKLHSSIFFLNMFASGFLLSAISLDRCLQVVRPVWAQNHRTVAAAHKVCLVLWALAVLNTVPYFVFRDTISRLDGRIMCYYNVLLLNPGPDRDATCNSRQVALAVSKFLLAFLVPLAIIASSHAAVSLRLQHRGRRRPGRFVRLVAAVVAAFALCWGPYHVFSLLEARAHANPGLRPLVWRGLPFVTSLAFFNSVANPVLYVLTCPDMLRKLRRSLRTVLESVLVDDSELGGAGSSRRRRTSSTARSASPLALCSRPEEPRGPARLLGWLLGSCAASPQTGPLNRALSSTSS
# Summary of the method: (§1)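 Radioligand binding on membranes from HEK 293(EBNA) clonal lines overexpressing each prostanoid receptor, using the respective 3H-prostaglandin or thromboxane ligand; EP4 binding also run with 10% human serum; Ki as means of at least three experiments (rEP2, rEP3 n = 1).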
# [4] = target: Prostaglandin E2 receptor EP2 subtype (Homo sapiens, UniProt P43116); assay: Displacement of [3H]PGE2 from human EP2 receptor expressed in HEK293-EBNA cells by scintillation counting; type: cell-based; summary of the method: as §1
# Prostacyclin receptor = Prostacyclin receptor (Homo sapiens, UniProt P43119); assay: Displacement of [3H]iloprost from human IP receptor expressed in HEK293-EBNA cells by scintillation counting; type: cell-based; summary of the method: as §1
# [5] = target: T2, Prostaglandin E2 receptor EP1 subtype (Homo sapiens, UniProt P34995); assay: Displacement of [3H]PGE2 from human EP1 receptor expressed in HEK293-EBNA cells by scintillation counting; type: cell-based; summary of the method: as §1
# T2 sequence (P34995 whole entry): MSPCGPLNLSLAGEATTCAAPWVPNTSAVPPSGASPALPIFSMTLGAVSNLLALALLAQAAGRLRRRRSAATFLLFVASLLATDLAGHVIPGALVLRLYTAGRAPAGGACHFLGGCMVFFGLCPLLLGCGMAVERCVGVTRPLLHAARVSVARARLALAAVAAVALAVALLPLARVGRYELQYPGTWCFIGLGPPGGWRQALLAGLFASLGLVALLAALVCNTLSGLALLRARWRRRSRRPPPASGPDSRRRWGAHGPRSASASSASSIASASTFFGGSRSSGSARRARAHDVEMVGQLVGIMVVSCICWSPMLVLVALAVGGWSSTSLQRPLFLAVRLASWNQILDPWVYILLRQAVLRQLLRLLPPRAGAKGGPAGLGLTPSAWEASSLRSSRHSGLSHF
# [6] = target: Prostaglandin F2-alpha receptor (Homo sapiens, UniProt P43088); assay: Displacement of [3H]PGF2alpha from human FP receptor expressed in HEK293-EBNA cells by scintillation counting; type: cell-based; summary of the method: as §1
# [7] = target: T3, Prostaglandin E2 receptor EP4 subtype (Homo sapiens, UniProt P35408); assay: Antagonist activity at human EP4 receptor expressed in HEK293 cells assessed as inhibition of PGE2-induced cAMP accumulation by scintillation proximity assay; type: functional, cell-based
# Summary of the method: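 HEK 293 cells; inhibition of PGE2-induced cAMP accumulation measured, with and without 10% human serum; means of at least three experiments.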
# Thromboxane A2 receptor = target: T4, Thromboxane A2 receptor (Homo sapiens, UniProt P21731); assay: Displacement of [3H]SQ29548 from human TP receptor expressed in HEK293-EBNA cells by scintillation counting; type: cell-based; summary of the method: as §1
# T4 sequence (P21731 whole entry): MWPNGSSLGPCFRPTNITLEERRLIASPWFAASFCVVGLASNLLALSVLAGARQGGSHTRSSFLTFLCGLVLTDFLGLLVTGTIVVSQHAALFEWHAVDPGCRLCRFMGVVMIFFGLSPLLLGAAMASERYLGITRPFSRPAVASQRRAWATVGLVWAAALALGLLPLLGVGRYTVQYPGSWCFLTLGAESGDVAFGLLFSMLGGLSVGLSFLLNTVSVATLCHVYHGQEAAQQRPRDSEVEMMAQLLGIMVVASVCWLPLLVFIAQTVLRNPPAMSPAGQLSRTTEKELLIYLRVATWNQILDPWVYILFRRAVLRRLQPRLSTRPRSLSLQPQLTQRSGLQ
# [8] = target: T5, Prostaglandin D2 receptor (Homo sapiens, UniProt Q13258); assay: Displacement of [3H]PGD2 from human DP1 receptor expressed in HEK293-EBNA cells by scintillation counting; type: cell-based; summary of the method: as §1
# T5 sequence (Q13258 whole entry): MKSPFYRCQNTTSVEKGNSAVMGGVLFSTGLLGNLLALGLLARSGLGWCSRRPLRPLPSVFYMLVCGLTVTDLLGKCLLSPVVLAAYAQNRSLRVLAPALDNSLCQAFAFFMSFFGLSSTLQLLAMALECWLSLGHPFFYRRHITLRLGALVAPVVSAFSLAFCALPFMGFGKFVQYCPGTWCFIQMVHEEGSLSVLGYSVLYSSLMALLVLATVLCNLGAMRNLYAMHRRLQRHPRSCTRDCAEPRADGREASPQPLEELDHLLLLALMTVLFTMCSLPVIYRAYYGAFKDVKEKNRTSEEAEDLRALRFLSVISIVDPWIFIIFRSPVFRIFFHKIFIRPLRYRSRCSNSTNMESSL
# [9] = target: T6, Prostaglandin E2 receptor EP3 subtype (Homo sapiens, UniProt P43115); assay: Displacement of [3H]PGE2 from human EP3 receptor expressed in HEK293-EBNA cells by scintillation counting; type: cell-based; summary of the method: as §1
# T6 sequence (P43115 whole entry): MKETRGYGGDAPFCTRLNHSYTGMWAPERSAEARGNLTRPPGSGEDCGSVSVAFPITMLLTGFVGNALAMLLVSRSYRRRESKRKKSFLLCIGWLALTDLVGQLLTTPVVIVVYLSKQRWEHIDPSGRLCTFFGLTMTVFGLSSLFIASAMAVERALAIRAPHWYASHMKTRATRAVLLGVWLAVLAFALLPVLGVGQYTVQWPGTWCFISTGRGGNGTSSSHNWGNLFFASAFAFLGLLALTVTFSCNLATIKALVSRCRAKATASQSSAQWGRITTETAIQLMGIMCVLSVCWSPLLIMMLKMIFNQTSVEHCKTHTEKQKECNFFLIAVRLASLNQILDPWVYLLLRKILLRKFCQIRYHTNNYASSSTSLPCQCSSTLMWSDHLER
# [10] = target: T3, Prostaglandin E2 receptor EP4 subtype; assay: Displacement of [3H]PGE2 from human EP4 receptor expressed in HEK293-EBNA cells by scintillation counting; type: cell-based; summary of the method: as §1
# Prostaglandin E2 receptor EP2 subtype, sequence (P43116 whole entry): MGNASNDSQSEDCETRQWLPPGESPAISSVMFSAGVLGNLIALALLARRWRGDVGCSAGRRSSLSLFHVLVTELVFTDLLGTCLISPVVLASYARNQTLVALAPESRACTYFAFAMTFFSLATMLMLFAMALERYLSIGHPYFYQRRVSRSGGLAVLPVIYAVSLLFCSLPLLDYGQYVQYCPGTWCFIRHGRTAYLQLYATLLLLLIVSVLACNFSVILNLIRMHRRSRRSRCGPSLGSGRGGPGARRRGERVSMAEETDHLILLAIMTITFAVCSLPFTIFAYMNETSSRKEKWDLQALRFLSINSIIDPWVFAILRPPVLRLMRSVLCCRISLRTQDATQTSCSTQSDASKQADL
# Prostacyclin receptor, sequence (P43119 whole entry): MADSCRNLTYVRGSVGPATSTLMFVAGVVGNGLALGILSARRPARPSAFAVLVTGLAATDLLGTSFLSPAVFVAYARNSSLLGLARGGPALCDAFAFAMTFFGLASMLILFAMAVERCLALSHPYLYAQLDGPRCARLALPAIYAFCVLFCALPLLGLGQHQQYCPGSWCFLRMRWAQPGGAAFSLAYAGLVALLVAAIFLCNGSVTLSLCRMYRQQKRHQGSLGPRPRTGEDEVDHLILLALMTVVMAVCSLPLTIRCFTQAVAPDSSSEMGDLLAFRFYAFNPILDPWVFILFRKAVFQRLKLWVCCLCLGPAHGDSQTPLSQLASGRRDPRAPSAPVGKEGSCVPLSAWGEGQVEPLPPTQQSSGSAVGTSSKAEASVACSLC
# Prostaglandin F2-alpha receptor, sequence (P43088 whole entry): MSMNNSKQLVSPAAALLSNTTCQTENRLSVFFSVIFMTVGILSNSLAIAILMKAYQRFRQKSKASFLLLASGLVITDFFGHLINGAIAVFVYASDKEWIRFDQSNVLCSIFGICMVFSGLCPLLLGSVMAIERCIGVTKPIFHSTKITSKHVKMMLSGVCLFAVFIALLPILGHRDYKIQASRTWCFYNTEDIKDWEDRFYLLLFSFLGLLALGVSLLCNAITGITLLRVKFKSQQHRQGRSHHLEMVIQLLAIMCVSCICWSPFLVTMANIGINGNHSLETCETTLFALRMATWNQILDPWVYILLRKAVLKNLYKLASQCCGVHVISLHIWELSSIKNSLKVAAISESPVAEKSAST
# T3 sequence (P35408 whole entry): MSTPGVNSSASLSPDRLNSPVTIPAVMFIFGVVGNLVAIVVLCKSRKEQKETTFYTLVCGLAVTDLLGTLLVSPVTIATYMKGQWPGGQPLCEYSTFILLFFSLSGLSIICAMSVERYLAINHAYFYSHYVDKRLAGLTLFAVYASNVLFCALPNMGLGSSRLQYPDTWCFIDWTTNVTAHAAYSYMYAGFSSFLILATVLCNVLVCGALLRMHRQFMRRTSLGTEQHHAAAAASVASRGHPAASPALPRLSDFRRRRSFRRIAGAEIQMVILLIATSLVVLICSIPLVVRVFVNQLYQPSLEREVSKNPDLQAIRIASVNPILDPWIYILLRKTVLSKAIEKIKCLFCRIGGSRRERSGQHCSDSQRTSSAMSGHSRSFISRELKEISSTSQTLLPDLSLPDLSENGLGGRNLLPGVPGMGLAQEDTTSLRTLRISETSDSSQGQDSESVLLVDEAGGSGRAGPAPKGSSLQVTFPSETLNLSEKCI
SMILES,ED50 (Rattus norvegicus [1]),inhibition (INH) (Rattus norvegicus [2]) [%],Ki [3] [nM],Ki [4] [nM],Ki (Prostacyclin receptor) [nM],Ki [5] [nM],Ki [6] [nM],IC50 [7] [nM],Ki (Thromboxane A2 receptor) [nM],Ki [8] [nM],Ki [9] [nM],Ki [10] [nM]
CS(=O)(=O)c1ccc(C2=C(c3ccccc3)C(=O)OC2)cc1 [ROFECOXIB],0.7 mg/kg,–,–,–,–,–,–,–,–,–,–,–
CS(=O)(=O)c1ccc(C2=C(c3ccc(F)c(F)c3)C(=O)OC2)cc1,0.5 mg/kg,70,–,–,–,–,–,–,–,–,–,–
Cc1sc(C)c(C(=O)N[C@@H](C)c2ccc(C(=O)O)cc2)c1Cc1cccc(Cl)c1,–,–,> 2230,467,> 2230,> 2230,> 2230,8.6,> 2230,> 2230,> 2230,–
C[C@H](NC(=O)c1c(Cl)sc(Cl)c1Cc1cccc(Cl)c1)c1ccc(C(=O)O)cc1,–,–,> 456,746,> 456,> 456,> 456,3.6,> 456,> 456,> 456,–
C[C@H](NC(=O)c1cscc1Cc1cccc(Cl)c1)c1ccc(C(=O)O)cc1,–,–,> 7280,16,> 7280,> 7280,> 7280,12,> 7280,> 7280,> 7280,6.4
Cc1sc(C)c(C(=O)N[C@@H](C)c2ccc(C(=O)O)cc2)c1Cc1cccc(C(F)(F)F)c1,–,–,> 3460,800,> 3460,> 3460,> 3460,4.7,> 3460,> 3460,> 3460,2.5
Cc1sc(C)c(C(=O)NC2(c3ccc(-c4nn[nH]n4)cc3)CC2)c1Cc1ccc(C(F)(F)F)cc1,–,–,> 501,> 29000,> 501,> 501,> 501,2.3,> 501,> 501,> 501,0.63
Cc1sc(C)c(C(=O)N[C@@H](C)c2ccc(C(=O)O)cc2)c1Cc1ccc(C(F)(F)F)cc1,–,–,> 5470,1190,> 5470,> 5470,> 5470,4.5,> 5470,> 5470,> 5470,–
Cc1sc(C)c(C(=O)N[C@@H](C)c2ccc(C(=O)O)cc2)c1Cc1ccc(Cl)cc1,–,–,> 2120,202,> 2120,> 2120,> 2120,5.4,> 2120,> 2120,> 2120,2.9
COc1cccc(OC)c1C1(C(=O)NS(=O)(=O)Cc2ccc(N3Cc4c(c(OCC(F)(F)F)c5cccnc5c4OCC(F)(F)F)C3=O)c(C)c2)CC1,0.003 mg/kg/day,–,–,–,–,–,–,–,–,–,–,–
C[C@@H](NC(=O)c1c(Cl)sc(Cl)c1Cc1cccc(Cl)c1)c1ccc(C(=O)O)cc1,–,–,> 224,384,> 224,> 224,> 224,1.8,> 224,> 224,> 224,0.87
Cc1sc(C)c(C(=O)NC2(c3ccc(C(=O)O)cc3)CC2)c1Cc1cccc(C(F)(F)F)c1,–,–,> 4990,> 29100,> 4990,> 4990,> 4990,–,> 4990,> 4990,> 4990,0.75
O=C(O)c1ccc(CNC(=O)c2c(Cl)sc(Cl)c2Cc2cccc(Cl)c2)cc1,–,–,> 628,43,> 628,> 628,> 628,1.6,> 628,> 628,> 628,0.72
